Assay results: ChEMBL document CHEMBL4610127, “Novel Autotaxin Inhibitor for the Treatment of Idiopathic Pulmonary Fibrosis: A Clinical Candidate Discovered Using DNA-Encoded Chemistry” (J Med Chem, 2020)

Tests used:
[1] = biological target: Autotaxin (Mus musculus) (UniProt Q9R1E6); assay: Potency index, ratio of IC50 for GLPG1690 to IC50 for test compound for inhibition of autotaxin in mouse plasma assessed as reduction in LPA (18:2) production incubated for 2 hrs LC-MS-/MS analysis; format: cell-free
[2] = Protein binding in rat plasma; format: ADME, cell-free; details: read-out: PPB (converted)
[3] = Protein binding in human plasma; format: ADME, cell-free; details: read-out: PPB (converted)
[4] = biological target: Cytochrome P450 3A4 (Homo sapiens, UniProt P08684); assay: Inhibition of CYP3A4 (unknown origin); format: ADME
Sequence of Cytochrome P450 3A4 (P08684 whole entry): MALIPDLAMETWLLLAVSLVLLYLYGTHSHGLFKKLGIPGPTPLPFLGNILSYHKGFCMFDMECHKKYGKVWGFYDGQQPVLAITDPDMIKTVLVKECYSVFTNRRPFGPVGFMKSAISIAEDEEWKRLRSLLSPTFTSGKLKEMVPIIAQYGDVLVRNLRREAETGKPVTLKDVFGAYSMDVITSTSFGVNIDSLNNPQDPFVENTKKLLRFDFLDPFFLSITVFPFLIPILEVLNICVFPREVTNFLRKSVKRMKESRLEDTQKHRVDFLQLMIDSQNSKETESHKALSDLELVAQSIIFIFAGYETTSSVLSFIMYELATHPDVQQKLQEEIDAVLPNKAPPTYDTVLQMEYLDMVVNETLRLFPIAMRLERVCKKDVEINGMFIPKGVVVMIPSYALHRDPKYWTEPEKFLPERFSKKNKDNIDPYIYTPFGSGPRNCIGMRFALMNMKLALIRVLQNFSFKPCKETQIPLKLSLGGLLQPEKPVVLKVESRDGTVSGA

[5] = biological target: T1, Cytochrome P450 1A2 (Homo sapiens, UniProt P05177); assay: Inhibition of CYP1A2 (unknown origin); format: ADME
T1 sequence (P05177 whole entry): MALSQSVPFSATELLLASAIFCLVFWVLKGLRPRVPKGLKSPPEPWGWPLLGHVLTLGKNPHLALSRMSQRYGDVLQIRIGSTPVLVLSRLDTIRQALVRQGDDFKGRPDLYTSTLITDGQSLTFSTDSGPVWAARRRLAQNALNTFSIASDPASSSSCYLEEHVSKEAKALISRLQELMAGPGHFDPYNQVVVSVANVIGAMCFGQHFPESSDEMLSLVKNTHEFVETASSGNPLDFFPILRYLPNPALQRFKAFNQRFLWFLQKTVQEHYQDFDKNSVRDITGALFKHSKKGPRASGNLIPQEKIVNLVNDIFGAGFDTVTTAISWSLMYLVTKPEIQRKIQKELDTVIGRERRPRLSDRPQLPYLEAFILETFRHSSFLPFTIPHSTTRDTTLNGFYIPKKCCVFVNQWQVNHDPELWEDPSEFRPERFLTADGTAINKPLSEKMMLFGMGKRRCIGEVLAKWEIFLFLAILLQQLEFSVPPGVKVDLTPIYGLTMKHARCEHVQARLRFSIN

[6] = biological target: Cytochrome P450 2C19 (Homo sapiens, UniProt P33261); assay: Inhibition of CYP2C19 (unknown origin); format: ADME
Sequence of Cytochrome P450 2C19 (P33261 whole entry): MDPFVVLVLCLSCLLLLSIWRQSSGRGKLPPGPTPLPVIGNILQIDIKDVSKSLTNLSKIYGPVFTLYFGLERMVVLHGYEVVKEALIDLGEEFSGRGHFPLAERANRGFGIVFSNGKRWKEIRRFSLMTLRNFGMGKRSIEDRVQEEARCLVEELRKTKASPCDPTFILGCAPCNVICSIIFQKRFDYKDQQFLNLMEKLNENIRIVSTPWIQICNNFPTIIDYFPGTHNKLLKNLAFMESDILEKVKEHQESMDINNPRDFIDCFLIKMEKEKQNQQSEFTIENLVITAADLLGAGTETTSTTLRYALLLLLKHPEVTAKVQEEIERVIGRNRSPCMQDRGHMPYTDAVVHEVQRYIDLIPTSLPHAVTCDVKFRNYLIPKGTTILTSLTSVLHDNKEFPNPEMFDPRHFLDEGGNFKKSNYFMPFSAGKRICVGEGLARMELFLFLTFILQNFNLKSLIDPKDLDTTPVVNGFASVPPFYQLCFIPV

[7] = biological target: T2, Lysophosphatidic acid receptor 3 (Homo sapiens, UniProt Q9UBY5); assay: Inhibition of LPAR3 (unknown origin)
T2 sequence (Q9UBY5 whole entry): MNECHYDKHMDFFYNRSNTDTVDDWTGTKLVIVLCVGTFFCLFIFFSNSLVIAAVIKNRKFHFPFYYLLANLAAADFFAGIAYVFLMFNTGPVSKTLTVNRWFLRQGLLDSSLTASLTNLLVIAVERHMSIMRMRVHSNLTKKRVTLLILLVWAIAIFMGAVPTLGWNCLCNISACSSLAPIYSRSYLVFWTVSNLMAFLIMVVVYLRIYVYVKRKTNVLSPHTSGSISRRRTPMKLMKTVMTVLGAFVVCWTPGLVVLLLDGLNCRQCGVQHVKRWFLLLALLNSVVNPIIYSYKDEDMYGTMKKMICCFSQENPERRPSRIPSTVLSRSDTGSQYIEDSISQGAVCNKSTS

[8] = Half life in rat liver microsomes; format: ADME, Microsome
[9] = test system: Rattus norvegicus; assay: Inhibition of LPA (20:4) production in rat at 0.1 to 30 mg/kg, po measured after 4 hrs by LC-MS/MS analysis; format: functional, organism-based
Outline: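 Rats dosed orally across a dose range. LPA 20:4 and compound levels measured by LC-MS/MS in blood at 4 h post-dose. LPA 20:4 chosen because it is more abundant in rats. Average percent inhibition of LPA plotted against plasma compound level to derive IC50.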

[10] = test system: Mus musculus; assay: Anti-fibrotic activity in C57BL/6 mouse model of bleomycin-induced lung fibrosis assessed as reduction in lung fibrosis levels at 30 to 300 mg/kg, po BID for 21 days dosed 7 days after bleomycin treatment by trichrome staining based assay; format: functional, organism-based
Outline: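 Therapeutic mode: oral BID dosing (30, 100, 300 mg/kg) began seven days after bleomycin. Mice killed 21 days after bleomycin; fibrosis quantitated by trichrome staining of lung tissue in a separate group from the hydroxyproline group. GLPG1690 at 30 and 100 mg/kg BID as control.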

[11] = Clearance in rat at 1 mg/kg, iv; format: ADME, organism-based; details: in vivo
[12] = Cmax in mouse at 10 mg/kg, po; format: ADME, organism-based; design: dose 10 mg/kg, route oral; details: in vivo
[13] = Half life in mouse at 10 mg/kg, po; format: ADME, organism-based; details: in vivo
[14] = Half life in rat at 1 mg/kg, iv; format: ADME, organism-based; details: in vivo
[15] = Half life in rat at 5 mg/kg, po; format: ADME, organism-based; details: in vivo
[16] = Clearance in dog at 1 mg/kg, iv; format: ADME, organism-based, Canis lupus familiaris; details: in vivo
[17] = Cmax in dog at 1 mg/kg, po; format: ADME, organism-based, Canis lupus familiaris; design: dose 1 mg/kg, route oral; details: in vivo
[18] = Oral bioavailability in dog at 1 mg/kg; format: ADME, organism-based, Canis lupus familiaris; details: in vivo

Structure (SMILES): CC(C)[C@@H](NC(=O)c1cc(C(F)(F)F)ccc1F)C(=O)N1CCC2(CC1)C(=O)N(C)C(=O)N2c1ccc2[nH]ncc2c1
- Ratio IC50 [1]: 60
- fraction unbound [2]: 0.273
- fraction unbound [3]: 0.113
- IC50 [4]: > 50 µM
- IC50 [5]: > 50 µM
- IC50 [6]: 46 µM
- IC50 [7]: > 10 µM
- half-life [8]: 4.62 h
- IC50 [9]: 0.0065 µM
- inhibition [9]: Dose-dependent effect
- Activity [10]: Dose-dependent effect
- clearance [11]: 36 mL/min/kg
- Cmax [12]: 744 ng/mL
- half-life [13]: 2.5 h
- half-life [14]: 1.5 h
- half-life [15]: 1.8 h
- clearance [16]: 7.96 mL/min/kg
- Cmax [17]: 374 ng/mL
- bioavailability [18]: 100%
